From ChEMBL document CHEMBL1240299, “C3-symmetric peptide scaffolds are functional mimetics of trimeric CD40L” (Nat Chem Biol, 2005) come the findings set out here.

Each structure is given as a SMILES string. The source made the active and inactive calls. No cut-off for these calls is given here.

The subject of assay [1] is BL-41. Kind of assay: Induction of apoptosis in CD40-positive human BL41 cells assessed as decrease in reduction in DiOC6 dye uptake after DAPI staining by epifluorescence microscopy. Format: functional, cell-based.
Assay [2] relates to BL-41. Kind of assay: Induction of apoptosis in CD40-positive human BL41 cells assessed as decrease in mitochondrial membrane potential after 16 hrs by mean fluorescence intensity. Format: functional, cell-based. In a few lines:
(§1)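 BL41 Burkitt lymphoma cells in RPMI 1640 with 10% FBS were seeded at 5×10^5 ml⁻¹ and exposed to inducers at 37 °C (16 h). Apoptosis was read by flow cytometry, either as loss of DiOC₆(3) uptake (Δψm) or as annexin V–FITC/PI co-staining. Specific apoptosis % = (treated − control)×100/(100 − control). Values are means of three independent experiments.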

For assay [3], the target named is T1, Tumor necrosis factor receptor superfamily member 5 (Homo sapiens, UniProt P25942). In words: Inhibition of recombinant human CD40L:mouse CD8 tail binding to human CD40 by surface plasmon resonance method. In a few lines:
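hCD40:mIg was captured on an anti-mouse Ig chip. A fixed amount of soluble hCD40L:CD8 was premixed with increasing ligand concentrations, and the mixtures were injected at 25 °C in HBS-EP, 30 µl min⁻¹, 5 min association and 5 min dissociation. Regeneration was 50 mM HCl. Inhibition of CD40L binding was taken from reference-subtracted sensorgrams.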
A general note: Surface plasmon resonance follows binding to a sensor surface in real time, without labels.

The subject of assay [4] is BL-41. Kind of assay: Induction of apoptosis in CD40-positive human BL41 cells assessed as level of CD40 expression by mean fluorescence intensity. Format: functional, cell-based.
Assay [5] relates to BL-41. In words: Induction of apoptosis in CD40-positive human BL41 cells assessed as detection of phosphatidylserine expression using annexin V-FITC and propidium iodine staining by flow cytometry. Format: functional, cell-based. In a few lines:
as §1

Assay [6] relates to BL-41. Kind of assay: Induction of apoptosis in CD40-positive human BL41 cells assessed as reduction in DiOC6 dye uptake after DAPI staining.
In assay [7] the target is T1, Tumor necrosis factor receptor superfamily member 5. In words: Binding affinity to human CD40 by surface plasmon resonance method. In a few lines:
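Biacore CM5 chip coated by amine coupling with anti-mouse Ig (~10,000 RU), which captured hCD40:mIg. Ligands were dissolved in water at 1 mM and diluted, then injected at several concentrations at 25 °C in HBS-EP (pH 7.4), 30 µl min⁻¹, 5 min association and 5 min dissociation. Regeneration was 50 mM HCl. Control-channel-subtracted sensorgrams were fitted to binding models.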

T1 sequence (P25942 whole entry): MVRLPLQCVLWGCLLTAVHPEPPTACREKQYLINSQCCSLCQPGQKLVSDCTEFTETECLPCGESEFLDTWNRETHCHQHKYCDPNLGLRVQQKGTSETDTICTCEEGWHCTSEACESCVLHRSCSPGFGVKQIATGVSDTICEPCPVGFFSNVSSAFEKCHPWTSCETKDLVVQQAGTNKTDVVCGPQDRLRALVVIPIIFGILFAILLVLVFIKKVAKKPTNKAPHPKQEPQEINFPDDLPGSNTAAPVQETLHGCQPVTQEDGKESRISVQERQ

As for `NCCCC[C@H](N)C(=O)NCC(=O)N[C@@H](Cc1ccc(O)cc1)C(=O)N[C@@H](Cc1ccc(O)cc1)C(=O)NCCCCCC(=O)NCCCC[C@@H]1CNC(=O)C[C@H](CCCCNC(=O)CCCCCNC(=O)[C@H](Cc2ccc(O)cc2)NC(=O)[C@H](Cc2ccc(O)cc2)NC(=O)CNC(=O)[C@@H](N)CCCCN)NC[C@H](CCCCNC(=O)CCCCCNC(=O)[C@H](Cc2ccc(O)cc2)NC(=O)[C@H](Cc2ccc(O)cc2)NC(=O)CNC(=O)[C@@H](N)CCCCN)NC(=O)C1`, the result in the assay on BL-41 [1], in the assay on BL-41 [2], with BL-41 [4], in the assay on BL-41 [5] and in the assay on BL-41 [6] was Active. In assay [3], the IC50 – broadly, the concentration needed to halve the response being measured – stood at 50 nM.
As to `NCCCC[C@H](N)C(=O)NCC(=O)N[C@@H](Cc1ccc(O)cc1)C(=O)N[C@@H](Cc1ccc(O)cc1)C(=O)NCCCCCC(=O)N[C@@H](CCCCNC(=O)CCCC[C@H]1SC[C@H]2NC(=O)N[C@H]21)C(=O)NCCCCCC(=O)NCCCC[C@@H]1CNC(=O)C[C@H](CCCCNC(=O)CCCCCNC(=O)[C@H](CCCCNC(=O)CCCC[C@H]2SC[C@H]3NC(=O)N[C@H]32)NC(=O)CCCCCNC(=O)[C@H](Cc2ccc(O)cc2)NC(=O)[C@H](Cc2ccc(O)cc2)NC(=O)CNC(=O)[C@@H](N)CCCCN)NC[C@H](CCCCNC(=O)CCCCCNC(=O)[C@H](CCCCNC(=O)CCCC[C@H]2SC[C@H]3NC(=O)N[C@H]32)NC(=O)CCCCCNC(=O)[C@H](Cc2ccc(O)cc2)NC(=O)[C@H](Cc2ccc(O)cc2)NC(=O)CNC(=O)[C@@H](N)CCCCN)NC(=O)C1`, the result in assay [7] was Active.
